OXTR ag: human OXTR agonists, primary screen, fluorescence, CHO-OTR cells, Fluo-8 calcium | Oxytocin receptor (Homo sapiens), P30559 | Fluo-8 calcium fluorescence; normalized: DMSO 0%, oxytocin 100% | activation, % at 3 µM | actives 0.32% (n = 320,000) | AID 2435, 2010;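 active means activation above the mean of all tested compounds plus 3 SD, cutoff set per screening run, cut at about 20% in these data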;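 further: peak over basal fluorescence ratio from a 100 s FLIPR kinetic read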
TRPML3 agonist: human TRPML3 channel agonists, primary screen, cell-based, HEK293 TRPML3-YFP, Fluo-8 calcium fluorescence, 3 µM. Mucolipin-3 (Homo sapiens), Q8TDD5. 100% = the carbachol control signal. activation, % at 3 µM. actives 0.29% (n = 220,000). AID 1448, 2008;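 active means activation above its plate's cutoff, the mean activation of the plate's test wells plus 3 SD, cut at about 12% in these data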;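 further: 0% = DMSO only wells and 100% = carbachol wells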
Target sequence (Q8TDD5 whole entry, looked up): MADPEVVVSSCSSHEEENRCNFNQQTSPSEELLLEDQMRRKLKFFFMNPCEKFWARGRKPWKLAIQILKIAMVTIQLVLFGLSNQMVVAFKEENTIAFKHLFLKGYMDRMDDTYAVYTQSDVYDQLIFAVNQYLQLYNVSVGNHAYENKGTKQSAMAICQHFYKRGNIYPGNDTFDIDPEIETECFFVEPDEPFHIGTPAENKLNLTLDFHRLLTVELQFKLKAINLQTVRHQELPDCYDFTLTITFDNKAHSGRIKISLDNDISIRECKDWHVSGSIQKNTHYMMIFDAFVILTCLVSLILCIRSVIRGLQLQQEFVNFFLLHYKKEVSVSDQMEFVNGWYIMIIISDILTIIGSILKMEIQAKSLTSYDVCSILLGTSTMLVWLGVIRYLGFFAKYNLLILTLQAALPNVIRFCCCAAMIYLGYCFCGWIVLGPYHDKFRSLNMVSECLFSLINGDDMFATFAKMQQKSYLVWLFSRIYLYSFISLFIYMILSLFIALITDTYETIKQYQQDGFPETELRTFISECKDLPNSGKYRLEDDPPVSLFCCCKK
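system = HEK293 cells stably carrying human TRPML3-YFP | doses = one concentration, 3 µM nominal, 0.3% DMSO | timing = dye loading 1 h 37 °C then 30 min ambient, 125 s read | detection = Fluo-8 calcium dye fluorescence, ex 470-495, em 515-575 nm | benchmarks = high control carbachol 87 µM, low control DMSO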
zfTRPN1 agonist: zebrafish TRPN1 channel agonists, primary screen, cell-based, HEK293, calcium fluorescence; transient receptor potential cation channel N1 (TRPN1/NompC), Danio rerio; HEK293 zebrafish TRPN1-YFP, Fluo-8 calcium fluorescence; 100% = response to 87 µM carbachol; activation, % at 3 µM; actives 0.18% (n = 220,000); AID 1424, 2008;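 active means activation above its plate's cutoff, the mean activation of test wells on that plate plus 3 SD, cut at about 19% in these data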;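 further: 0% = DMSO alone and 100% = 87 µM carbachol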
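Control set: carbachol 87 µM as high control, DMSO as low control; system: HEK293 stable line with zebrafish TRPN1-YFP; read-out: % activation versus carbachol response; detection: intracellular calcium fluorescence with Fluo-8; doses: single test compound dose, 3 µM nominal, 0.3% DMSO; schedule: dye 1 h 37 °C plus 30 min RT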
V1aR counter: agonists of human V1a receptor, primary screen, counter-screen for OXTR agonist project, fluorescence, CHO-V1R cells. Vasopressin V1a receptor (Homo sapiens), P37288. Fluo-8 calcium fluorescence, agonist mode; 0% DMSO, 100% 3 nM vasopressin. activation, % at 3 µM. actives 0.25% (n = 320,000). AID 2797, 2010;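 active means activation above the mean activation of all tested compounds plus 3 SD, per screening run, cut at about 20% in these data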;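 further: signal is peak over basal fluorescence ratio across a 100 second FLIPR read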
OXTR potentiator: human OXTR potentiators, primary screen, fluorescence, CHO-OTR cells, Fluo-8 calcium; Oxytocin receptor (Homo sapiens), P30559; Fluo-8 calcium fluorescence, potentiator mode; 0% = oxytocin EC15, 100% = EC100; activation, % at 3 µM; actives 0.061% (n = 320,000); AID 2445, 2010;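 active means activation above that plate's cutoff, the mean activation of tested compounds plus 3 SD, cut at about 6.6% in these data, passing the limit was not always enough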;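 further: 100% uses oxytocin at 75 nM as the full agonist control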
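Measured by – Fluo-8 calcium dye fluorescence · Test system – human OTR in CHO cells · Dosing – one concentration, 3.0 µM compound · Controls – EC15 oxytocin alone as 0%, 75 nM oxytocin as 100% · Evaluation – normalized max/min fluorescence ratio, % activation · Timing – 6 min pre-incubation, 100 s read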
OXTR ag confirm: human OXTR agonists, confirmation, fluorescence, CHO-OTR cells, triplicate; shares compounds with OXTR ag; actives 20% (n = 390); Fluo-8 calcium fluorescence, agonist; activation, % at 3 µM;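 active means mean activation above about 20% derived from the earlier single-dose screen, limit read from the data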;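 further: peak over minimum fluorescence ratio per well during a 100 second FLIPR read; 0% = DMSO alone and 100% = oxytocin high control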
V1R ag counter 3x: V1a receptor agonists, calcium signal, counter-screen for OXTR agonist project, triplicate, fluorescence, CHO-V1R cells; Fluo-8 calcium fluorescence; activation, % at 3 µM; AID 434991, 2010; actives 10% (n = 390); shares compounds with OXTR ag;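 active means mean activation over triplicate exceeds the hit threshold set in the earlier primary screen, cut at about 20% in these data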;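 further: peak over basal fluorescence ratio within a 100 second read; 0% = DMSO alone and 100% = 3 nM vasopressin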
An asterisk follows results filed as active; x = no result shown; ! = not confirmed by another sample. Most compounds without a hit are left out; they make up all but 0.55% or so of the library.

SMILES	OXTR ag	TRPML3 agonist	zfTRPN1 agonist	V1aR counter	OXTR potentiator	OXTR ag confirm	V1R ag counter 3x
CC(C)=CCC[C@](C)(O[C@@H]1O[C@H](CO[C@@H]2O[C@H](CO)[C@@H](O)[C@H](O)[C@H]2O)[C@@H](O)[C@H](O)[C@H]1O)C1CC[C@]2(C)C1C(=O)CC1[C@@]3(C)CC[C@H](O[C@H]4O[C@@H](CO)[C@H](O)[C@@H](O)[C@@H]4O)C(C)(C)C3CC[C@]12C (some centres not stated)	1	x	x	1	-2	x	x
COc1ccc(Oc2ccc(NC(=O)c3ccccc3C)cc2)cc1	-2	0	-3	0	-12	x	x
C=CCn1c(SCCCC)nc(O)cc1=O	33*	0	1	3	-9	1	0
COc1ccc(C2NCCc3c2[nH]c2ccccc32)cc1COc1ccc(F)cc1 (configuration not stated)	24*	1	3	8	-19	24*	3
O=C(NC(Cc1ccccc1)C(=O)O)c1cccnc1Cl (configuration not stated)	-1	x	x	0	-19	x	x
Cc1nc2ccccc2n2c(O)c(CC(=O)O)cc12	24*	1	0	15	2	1	2
CCOC(=O)N1CCN(S(=O)(=O)c2ccc(OC)c(Cl)c2Cl)CC1	4	1	2	3	-17	x	x
Cc1cc(C(c2ccc(O)cc2)c2cc(C)c(O)cc2C)c(C)cc1O	41*	x	x	18	-26	40*	26*
OC(CNC1CCCCCC1)COc1cccc2ccccc12 (configuration not stated)	20*	x	x	12	-16	8	5
Cc1oc(-c2cccs2)nc1CN1CCN(Cc2ccc(F)c(F)c2)C(CCO)C1 (configuration not stated)	1	1	0	0	0	x	x
CN(CCOc1ccccc1)CC(=O)Nc1ccc(S(=O)(=O)N2CCCC2)cc1	1	1	2	2	-1	x	x
CCn1c2ccccc2c2cc(CNCc3ccc(OC)cc3OC)ccc21	23*	1	0	5	-12	5	2
CCc1ccc(OC(C)C(=O)Nc2ccc(S(=O)(=O)Nc3nccs3)cc2)cc1 (configuration not stated)	20*	x	x	10	-14	5	8
O=C(COC(=O)c1ccccc1NC(=O)c1ccco1)NC1CCCCC1	-1	0	0	0	-15	x	x
O=C(CN1CCN(CC(=O)Nc2ccc(OCc3ccccc3)cc2)CC1)Nc1ccc(F)cc1	21*	2	1	15	-12	9	9
CCOc1ccc(/C=C/C2=Cc3c(sc(NC(=O)CSc4n[nH]c(N)n4)c3C#N)C(C)(C)C2)cc1	27*	3	7	9	2	12	7
CCCN1C=CC(=CC=C(C#N)C#N)C=C1	21*	1	2	14	-8	23*	36*
Cc1cc(C)c2c(=O)n(CC(=O)NC3CCCC3)sc2n1	4	1	0	4	-2	x	x
Cc1cc(C)nc(SCC(=O)Nc2nonc2N)n1	0	1	1	0	-7	x	x
COc1ccc(OCC(O)CNCCOc2ccccc2OC)c(C(C)(C)C)c1 (configuration not stated)	22*	x	x	10	-9	7	2
CN[C@H]1CC[C@@H](c2ccc(Cl)c(Cl)c2)c2ccccc21	21*!	3	2	9	-19	3	6
Cc1onc(-c2ccccc2)c1C(=O)/C=C/N(C)C	0	1	-1	0	-6	x	x
O=C(/C=C/c1ccc(S(=O)(=O)N2CCOCC2)cc1)NC(CO)C(O)c1ccc([N+](=O)[O-])cc1 (configuration not stated)	0	x	x	0	-4	x	x
CCOc1ccc(NC(=O)C(C)Oc2ccc(C#N)cc2)cc1S(=O)(=O)N1CCCC1 (configuration not stated)	20*	x	x	9	-10	16	8
Cc1ccc(S(=O)(=O)Nc2cc(C(F)(F)F)ccc2N2CCOCC2)cc1	-1	1	2	0	-13	x	x
SMILES	OXTR ag	TRPML3 agonist	zfTRPN1 agonist	V1aR counter	OXTR potentiator	OXTR ag confirm	V1R ag counter 3x
Cc1[nH]n(-c2ccc(Cl)cc2)c(=O)c1C=Nc1ccc(S(=O)(=O)N2CCOCC2)cc1	22*	1	1	0	-11	1	0
COc1cc(-c2noc(C)c2-c2ccc3[nH]ccc3c2)cc(OC)c1OC	-2	x	x	0	-11	x	x
CCn1nnc2cc(C(=O)Nc3cccc(S(=O)(=O)N(C)C)c3)ccc21	2	x	x	1	-2	x	x
CCCCN(CCCC)c1ccc(C(=O)c2ccccc2C(=O)O)c(O)c1	34*	1	2	16	-12	4	3
CS(=O)(=O)c1ccc(Cl)c(NC(=O)C2CCCN(C(=O)c3ccc(Cl)cc3)C2)c1 (configuration not stated)	0	x	x	-1	2	x	x
Cc1c(NC(=O)CSc2ccccc2F)c(=O)n(-c2ccccc2)n1C	1	0	0	1	11	x	x
CC[C@H](C)[C@H](NC(=O)CNC(=O)COc1cc2c(c3oc(=O)cc(C)c13)CCC(C)(C)O2)C(=O)O	1	x	x	1	-8	x	x
Cc1cc(/C=C2/C(=N)N3C(=NC2=O)SN=C3S(C)(=O)=O)c(C)n1-c1ccc(F)cc1	2	0	1	2	-13	x	x
CC(=Nc1ccc(O)cc1)c1sc2ccccc2c1O	8	2	2	7	-12	x	x
O=C(Nc1ccccc1)O[C@@H]1C[C@H]2CCC(=O)N3CC[C@@H](C1)[C@@H]23	4	x	x	2	4	x	x
Cc1cc(SCC(=O)OCC(=O)N(C)C2CCS(=O)(=O)C2)c(C)cc1Br (configuration not stated)	21*	x	x	13	-18	4	6
Cc1cc(C)c2c(=O)n(CC(=O)Nc3ccc(Br)c(C)c3)sc2n1	37*	6	4	20	-12	10	7
Cc1ccccc1-n1sc2cc(F)ccc2c1=O	23*	8	12	16	-8	14	15
Cc1cc(N2CCCCC2)nc(NCc2ccccc2)n1	25*	6	47*	15	-21	11	13
CCN1CCN(CC(=O)Nc2ccc(C(C)=O)cc2)CC1	3	x	x	2	-13	x	x

Bioassay records from PubChem BioAssay.
